# Reference: PMC8961603 (RSC Advances, 2022)
# “Also recorded” adds a separate entry of the source.
# Legend:
# [1] = In vitro cytotoxicity assay; assay type: cell-based; details: African green monkey, Vero cells, Vero IC50 cytotoxicity, MTT
# [2] = tested on: human blood cells (red blood cell suspension); experiment: Haemolytic assay; assay type: cell-based
# In short: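 Fresh anticoagulated human blood spun 10 min at 2000 rpm; pellet resuspended in 0.9% NaCl to a 2% v/v red cell suspension. Cells incubated with test compound at 25, 50 or 100 μg ml−1 for 1 h at 37 °C, 5% CO2. Haemoglobin release read at 540 nm. Controls were 1% v/v NaOH for complete lysis and 0.9% NaCl for none. Percent haemolysis was calculated.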
# [3] = tested on: third stage instar larvae of Aedes aegypti; experiment: Larvicidal bioassay; assay type: in vivo; details: for larvicidal activity (in words): 24, 48 and 72 h exposure, 50-250 μg ml^−1
# Vero cells = experiment: In vitro cytotoxicity assay; assay type: cell-based; details: MTT
# [4] = tested on: Aedes aegypti larvae (midgut); experiment: Histopathological analysis of larvae; assay type: in vivo; details: 72 h exposure
# [5] = 24 h exposure, log probit analysis
# [6] = 48 h exposure, log probit analysis
# [7] = 72 h exposure, log probit analysis
# [8] = Aedes aegypti, 24 h, 24 h exposure, log probit analysis
# [9] = Aedes aegypti, 48 h, 48 h exposure, log probit analysis
# [10] = Aedes aegypti, 72 h, 72 h exposure, log probit analysis
# [11] = larvicidal LC50 used in QSAR training set, exposure time not given
compound,measurement,setting,value
"CC(C)=CCc1c(O)cc(O)c2c1O[C@H](c1ccccc1)CC2=O [Glabranin, reference compound]",IC50,[1],252 ± 0.2 µg/mL
same,Hemolytic (%),[2]; Conc. 25 PPM,2.326%
same,Hemolytic (%),[2]; Conc. 50 PPM,4.713%
same,Hemolytic (%),[2]; Conc. 100 PPM,5.217%
same,LC90,[3]; [5],311.453 ppm
same,LC90,[3]; [6],241.010 ppm
same,LC90,[3]; [7],179.532 ppm
same,LC50,[3]; [8],258 µg/mL
same,LC50,[3]; [9],199 µg/mL
same,LC50,[3]; [10],140 µg/mL
"2-(3-Methylphenyl)-5-[(E)-2-phenylethenyl]-5,6-dihydro[1,2,4]triazolo[5,1-b][1,3,4]thia diazole [CATD 4]",Vero IC50 cytotoxicity,Vero cells,252 ± 0.20 µg/mL
same,LC50,[3]; [11],0.15 µM
"CC(=O)OCC(CCn1cnc2cnc(N)nc21)COC(C)=O [FMCV, Famciclovir, reference compound]",IC50,[1],270 ± 0.2 µg/mL
same,Hemolytic (%),[2]; Conc. 25 PPM,4.802%
same,Hemolytic (%),[2]; Conc. 50 PPM,6.448%
same,Hemolytic (%),[2]; Conc. 100 PPM,8.901%
same,LC90,[3]; [6],241.010 ppm
same,LC90,[3]; [7],179.532 ppm
same,LC50,[3]; [8],248 µg/mL
same,LC50,[3]; [9],203 µg/mL
same,LC50,[3]; [10],139 µg/mL
"(2E)-3-(4-Aminophenyl)-N′-(2,4-dinitrophenyl)prop-2-enehydrazide [ACA 4]",Vero IC50 cytotoxicity,Vero cells,328 ± 0.02 µg/mL
same,Hemolytic (%),[2]; Conc. 25 PPM,1.736%
same,Hemolytic (%),[2]; Conc. 50 PPM,2.122%
same,Hemolytic (%),[2]; Conc. 100 PPM,3.460%
same,larvicidal activity (in words),[3],slow mortality; also recorded: effectively showed larvicidal activity
same,LC50,[3]; [5],101.176 ppm
same,LC90,[3]; [5],358.428 ppm
same,LC50,[3]; [6],88.823 ppm
same,LC90,[3]; [6],323.217 ppm
same,LC50,[3]; [7],47.347 ppm
same,LC90,[3]; [7],240.784 ppm
same,LC50,[3]; [11],0.10 µM
same,histopathological findings in larvae,[4],severe lesions that primarily affected the midgut epithelium
"SC1=NCN(/C=C/c2ccccc2)N1N=Cc1ccc(Br)cc1 [CA 10, 2-{[(4-Bromophenyl)methylidene]amino}-1-[(E)-2-phenylethenyl]-2,5-dihydro-1H-1,2,4-triazole-3-thiol]",IC50,[1],241 ± 0.01 µg/mL
same,LC90,[3]; [5],210.414 ppm
same,LC90,[3]; [6],172.096 ppm
same,LC90,[3]; [7],122.913 ppm
same,LC50,[3]; [8],156 µg/mL
same,LC50,[3]; [9],121 µg/mL
same,LC50,[3]; [10],50.3 µg/mL
"NC(=S)NNC(=O)/C=C/c1ccc(N)cc1 [ACA 3, 2-[(2E)-3-(4-Aminophenyl)prop-2-enoyl]hydrazine-1-carbothioamide]",IC50,[1],254 ± 0.03 µg/mL
"Nc1ccc(/C=C/C(=O)NNc2ccc([N+](=O)[O-])cc2[N+](=O)[O-])cc1 [ACA 1, (2E)-3-(4-Aminophenyl)-N′-(2,4-dinitrophenyl)prop-2-enehydrazide]",IC50,[1],285 ± 0.05 µg/mL
"Oc1ccc(C2=NN3C(=NCN3/C=C/c3ccccc3)S2)cc1O [CATD 3, 4-{5-[(E)-2-Phenylethenyl]-5,6-dihydro[1,2,4]triazolo[5,1-b][1,3,4]thiadiazol-2-yl}benzene-1,2-diol]",IC50,[1],270 ± 0.2 µg/mL
"COc1cc(C=NN2C(S)=NCN2/C=C/c2ccccc2)ccc1O [CA 7, 2-Methoxy-4-[({2-[(E)-2-phenylethenyl]-5-sulfanyl-2,3-dihydro-1H-1,2,4-triazol-1-yl}imino)methyl] phenol]",IC50,[1],295 ± 0.04 µg/mL
"2-{[(4-Chlorophenyl) methylidene] amino}-1-[(E)-2-phenylethenyl]-2,5-dihydro-1H-1,2,4-triazole-3-thiol [CA 1]",Vero IC50 cytotoxicity,Vero cells,309 ± 0.21 µg/mL
same,LC50,[3]; [11],0.13 µM
"O=[N+]([O-])c1ccc(C=NN2C(S)=NCN2/C=C/c2ccccc2)cc1 [CA 9, 2-{[(4-Nitrophenyl)methylidene]amino}-1-[(E)-2-phenylethenyl]-2,5-dihydro-1H-1,2,4-triazole-3-thiol]",IC50,[1],235 ± 0.05 µg/mL
"1-[(E)-2-Phenylethenyl]-2-{[(3,4,5-trimethoxy phenyl) methylidene] amino}-2,5-dihydro-1H-1,2,4-triazole-3-thiol [CA 5]",Vero IC50 cytotoxicity,Vero cells,223 ± 0.05 µg/mL
"Cc1cccc(C2=NN3C(=NCN3/C=C/c3ccccc3)S2)c1 [CATD 2, 2-(3-Methylphenyl)-5-[(E)-2-phenylethenyl]-5,6-dihydro[1,2,4]triazolo[5,1-b][1,3,4]thiadiazole]",IC50,[1],218 ± 0.02 µg/mL
same,Hemolytic (%),[2]; Conc. 25 PPM,4.605%
same,Hemolytic (%),[2]; Conc. 50 PPM,5.367%
same,Hemolytic (%),[2]; Conc. 100 PPM,5.759%
same,larvicidal activity (in words),[3],effectively showed larvicidal activity
same,LC90,[3]; [5],311.453 ppm
same,LC90,[3]; [6],241.010 ppm
same,LC90,[3]; [7],179.532 ppm
same,LC50,[3]; [8],187 µg/mL
same,LC50,[3]; [9],132 µg/mL
same,LC50,[3]; [10],86.6 µg/mL
same,histopathological findings in larvae,[4],severe lesions that primarily affected the midgut epithelium
"CN(C)c1ccc(/C=C/C=NN2C(S)=NCN2/C=C/c2ccccc2)cc1 [CA 11, 2-({(2E)-3-[4-(Dimethylamino)phenyl]prop-2-en-1-ylidene}amino)-1-[(E)-2-phenylethenyl]-2,5-dihydro-1H-1,2,4-triazole-3-thiol]",IC50,[1],229 ± 0.02 µg/mL
